Results pooled from the literature.
Each line is one published result; the experiments were not run side by side.
Melanocortin receptor 5: Melanocortin receptor 5 (Mus musculus, UniProt P41149)
gyrB: DNA gyrase subunit B (gyrB, Escherichia coli, UniProt P0AES6)
Adora1: Adenosine receptor A1 (Adora1, Rattus norvegicus, UniProt P25099)
CA9: Carbonic anhydrase 9 (CA9, Homo sapiens, UniProt Q16790)
PKN1: Serine/threonine-protein kinase N1 (PKN1, Homo sapiens, UniProt Q16512)

`O=C(Nc1ccc(N2C(=O)c3ccccc3C2=O)c(Cl)c1)c1ncccc1O` gave an EC50 of 130 nM (Metabotropic glutamate receptor 4 (GRM4, Homo sapiens, UniProt Q14833); calcium signal; agonist).
For `CSCC[C@H](NC(=O)[C@@H](NC(=O)[C@@H](N)Cc1ccc(O)cc1)C(C)C)C(=O)NCC(=O)N[C@@H](Cc1c[nH]cn1)C(=O)N[C@@H](Cc1ccccc1)C(=O)N[C@@H](CCCNC(=N)N)C(=O)N[C@@H](Cc1c[nH]c2ccccc12)C(=O)N[C@@H](CC(=O)O)C(=O)N[C@@H](CCCNC(=N)N)C(=O)N[C@@H](Cc1ccccc1)C(=O)O`, the EC50 was 130 nM (Melanocortin receptor 5; reporter gene; agonist).
For `CNc1cccc2cc(C(=O)NCc3cccc(C(=O)O)c3)c(=O)[nH]c12`, the Kd was 390 nM (gyrB; binding; ITC).
`N=C(N)NCCC[C@H](NC(=O)[C@H](CC(=O)O)NC(=O)[C@H](Cc1c[nH]c2ccccc12)NC(=O)[C@H](CCCNC(=N)N)NC(=O)[C@H](Cc1ccccc1)NC(=O)[C@@H](N)Cc1c[nH]cn1)C(=O)N[C@@H](Cc1ccccc1)C(=O)O` gave an EC50 of 1870 nM (Melanocortin receptor 5; reporter gene; agonist).
With `CCCC(C)N1CCCn2c1nc1c2c(=O)n(C)c(=O)n1C` (stereo not drawn) the Ki was over 25000 nM (Adora1; ligand displacement; radioligand; cell membranes).
`Cc1cc(C(=O)Nc2ccc(-c3cn(C)nn3)cc2)c(C)n1Cc1ccc(S(N)(=O)=O)cc1` has an IC50 of 18.2 nM (CA9; enzyme activity; inhibitor).
The Kd of `O=C(O)c1cccc(NC(=O)c2cc3ccccc3[nH]c2=O)c1` is reported as 7000 nM (gyrB; binding; ITC).
`Cc1cc(C(=O)Nc2ccccc2C(=O)NCc2cn(C)nn2)c(C)n1Cc1ccc(S(N)(=O)=O)cc1` has an IC50 of 38.9 nM (CA9; enzyme activity; inhibitor).
`CCCCNc1ncc2c(-c3ccc(CN4CCN(C)CC4)cc3)cn([C@H]3CC[C@H](O)CC3)c2n1` has an IC50 of 53 nM (PKN1; enzyme activity; inhibitor).
With `N=C(N)NCCC[C@H](NC(=O)[C@@H](N)CC(=O)O)C(=O)N[C@@H](Cc1ccccc1)C(=O)O` the EC50 was over 100000 nM (Melanocortin receptor 5; reporter gene; agonist).
`CNc1cccc2cc(C(=O)NCc3ccc(C(=O)O)cc3)c(=O)[nH]c12` gave a Kd of 9.3 nM (gyrB; binding; ITC).
`N=C(N)NCCC[C@H](NC(=O)[C@H](CC(=O)O)NC(=O)[C@H](Cc1c[nH]c2ccccc12)NC(=O)[C@@H](N)CCCNC(=N)N)C(=O)N[C@@H](Cc1ccccc1)C(=O)NCC(=O)O` has an EC50 of over 100000 nM (Melanocortin receptor 5; reporter gene; agonist).
`NS(=O)(=O)c1ccc(NC(=S)N2CCN(C(=O)c3ccco3)CC2)cc1` gave an IC50 of 37.2 nM (CA9; enzyme activity; inhibitor).
For `CNc1cccc2cc(C(=O)Nc3cccc(C(=O)O)c3)c(=O)[nH]c12`, the Kd was 23 nM (gyrB; binding; ITC).
`Cc1cc(Nc2nc(N[C@@H](C)c3ccc(F)cc3)c(C#N)cc2F)n[nH]1` gave an IC50 of 213 nM (PKN1; enzyme activity; inhibitor).
With `Cc1cc(C(=O)N2CCOCC2CC(=O)c2cccs2)ccc1S(N)(=O)=O` (stereo not drawn) the IC50 was 82 nM (CA9; enzyme activity; inhibitor).
`Cc1cnc(-c2ccc(-c3ccc(NC(=O)Nc4c(F)cc(F)cc4F)cc3F)c3c2C(=O)NC3)[nH]1` has a Kd of 18 nM (Tyrosine-protein kinase HCK (HCK, Homo sapiens, UniProt P08631); binding; competition with immobilised ligand).
`NS(=O)(=O)c1ccc(NC(=O)COC(=O)c2ccccc2Nc2cccc(C(F)(F)F)c2)cc1` has an IC50 of 87 nM (CA9; enzyme activity; inhibitor).
`CN1CCCn2c1nc1c2c(=O)n(C)c(=O)n1C` has a Ki of over 25000 nM (Adora1; ligand displacement; radioligand; cell membranes).
`N=C(N)NCCC[C@H](NC(=O)[C@H](Cc1ccccc1)NC(=O)[C@@H](N)Cc1cnc[nH]1)C(=O)N[C@@H](Cc1c[nH]c2ccccc12)C(=O)O` gave an EC50 of 10100 nM (Melanocortin receptor 5; reporter gene; agonist).
With `CCCCN1CCCn2c1nc1c2c(=O)n(CCC)c(=O)n1CCC` the Ki was 280 nM (Adora1; ligand displacement; radioligand; cell membranes).
For `Cc1nn(-c2ccccc2)c(C)c1C1COCCN1C(=O)c1ccc(Cl)c(S(N)(=O)=O)c1` (stereo not drawn), the IC50 was 155 nM (CA9; enzyme activity; inhibitor).
For `CCCC[C@H](NC(=O)[C@@H](NC(=O)[C@@H](N)Cc1ccc(O)cc1)C(C)C)C(=O)NCC(=O)N[C@@H](Cc1c[nH]cn1)C(=O)N[C@@H](Cc1ccccc1)C(=O)N[C@@H](CCCNC(=N)N)C(=O)N[C@H](Cc1c[nH]c2ccccc12)C(=O)N[C@@H](CC(=O)O)C(=O)N[C@@H](CCCNC(=N)N)C(=O)N[C@@H](Cc1ccccc1)C(=O)NCC(=O)O`, the EC50 was 10 nM (Melanocortin receptor 5; reporter gene; agonist).
With `CC(NC(=O)C(C)N1CCN(C(=O)c2cccc(O)c2)CC1)c1ccc(S(N)(=O)=O)cc1` (stereo not drawn) the IC50 was 750 nM (CA9; enzyme activity; inhibitor).
With `C=CCN1CCCn2c1nc1c2c(=O)n(C)c(=O)n1C` the Ki was 4400 nM (Adora1; ligand displacement; radioligand; cell membranes).
The IC50 of `NS(=O)(=O)c1ccc(NC(=O)C(Cc2c[nH]c3ccccc23)NC(=O)c2cccs2)cc1` (stereo not drawn) is reported as 37.2 nM (CA9; enzyme activity; inhibitor).
With `CSCC[C@H](NC(=O)[C@@H](NC(=O)[C@@H](N)Cc1ccc(O)cc1)C(C)C)C(=O)NCC(=O)N[C@@H](Cc1c[nH]cn1)C(=O)N[C@@H](Cc1ccccc1)C(=O)N[C@@H](CCCNC(=N)N)C(=O)N[C@@H](Cc1c[nH]c2ccccc12)C(=O)N[C@@H](CC(=O)O)C(=O)O` the EC50 was 73 nM (Melanocortin receptor 5; reporter gene; agonist).
